The list is not random: actives were taken first. Their share in the collection is about 4.7%.
m5-HT2A agonist: agonists of mouse serotonin 5-HT2A receptor (HTR2A) | activation, % at 7.6 µM | hit rate 0.66% among 360,000 | CHO-K1 mHTR2A beta-arrestin complementation, luminescence; percent of 30 µM serotonin response | P35363;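 active = activation above a run cutoff, the mean activation of all tested compounds plus 3 SD, cut at about 14% in these data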
AHR act: human AHR activation; P35869; hit rate 2.5% among 320,000; AHR-responsive luciferase reporter cells, luminescence; AID 2796; activation, % at 5 µM; in the data active = activation above about 47%
Target sequence (P35869 whole entry, looked up): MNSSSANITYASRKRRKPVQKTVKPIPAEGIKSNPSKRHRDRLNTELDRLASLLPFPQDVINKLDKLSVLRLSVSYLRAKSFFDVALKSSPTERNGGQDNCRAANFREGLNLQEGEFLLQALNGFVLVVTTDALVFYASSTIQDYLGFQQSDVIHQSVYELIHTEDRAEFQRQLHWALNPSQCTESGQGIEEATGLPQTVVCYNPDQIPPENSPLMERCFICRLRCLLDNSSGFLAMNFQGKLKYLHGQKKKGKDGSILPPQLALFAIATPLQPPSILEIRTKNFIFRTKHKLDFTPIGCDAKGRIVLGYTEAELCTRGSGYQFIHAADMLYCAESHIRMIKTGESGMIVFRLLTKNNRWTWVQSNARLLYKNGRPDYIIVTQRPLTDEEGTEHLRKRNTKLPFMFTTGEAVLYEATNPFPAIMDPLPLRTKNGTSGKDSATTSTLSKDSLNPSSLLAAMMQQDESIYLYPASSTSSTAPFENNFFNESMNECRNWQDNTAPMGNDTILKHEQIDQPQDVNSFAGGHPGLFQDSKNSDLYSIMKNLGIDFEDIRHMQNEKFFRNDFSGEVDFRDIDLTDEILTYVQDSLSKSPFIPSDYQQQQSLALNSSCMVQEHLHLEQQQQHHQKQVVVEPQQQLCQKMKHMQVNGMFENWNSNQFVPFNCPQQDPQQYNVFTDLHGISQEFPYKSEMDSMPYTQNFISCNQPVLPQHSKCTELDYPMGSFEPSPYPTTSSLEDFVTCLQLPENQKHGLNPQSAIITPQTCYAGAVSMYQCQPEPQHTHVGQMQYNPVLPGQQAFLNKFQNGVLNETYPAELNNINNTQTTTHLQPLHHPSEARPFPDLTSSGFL
MC4R antagonist: human MC4R antagonism in cAMP assay | P32245 | MC4R-expressing cells, MTII-stimulated cAMP, LANCE TR-FRET | inhibition, % at 6.5 µM | hit rate 0.48% among 360,000 | AID 540295;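 active = inhibition above its plate's cutoff, the mean of tested wells on that plate plus 3 SD, cut at about 29% in these data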
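material = U2OS cells stably expressing human melanocortin 4 receptor (MC4R) | also added = Melanotan II challenge | dosing = single nominal compound dose of 6.5 µM | detection = TR-FRET with Eu-cAMP and labeled anti-cAMP, 671 nm | replication = singlicate | timing = compound 30 min, challenge 1 h, detection 1 h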
FXN GAA850 act: activators of GAA850 frataxin (FXN) promoter; HEK293 lucGAA850 FXN promoter luciferase reporter, 24 h; percent of 10 µM SAHA response; activation, % at 6 µM; hit rate 0.56% among 360,000;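 active = activation above the average of all compounds screened plus 3 SD, cutoff fixed separately per campaign, cut at about 7.5% in these data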
MC4R barr agon: activates human MC4R beta-arrestin recruitment; AID 540308; P32245; U2OS MC4R beta-arrestin complementation, luminescence; percent of melanotan II response, DMSO zero; hit rate 0.98% among 360,000; activation, % at 8.9 µM;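 active = activation above a per-plate cutoff, the mean activation of sample wells on that plate plus 3 SD, cut at about 8% in these data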
Of the large screens only hits and unclear results are named; the others gave an inactive call.

c1ccc(-c2nc3ccccn3c2NCc2ccc3c(c2)OCO3)cc1	AHR act 70
S=c1nc(-c2ccccc2)[nH]c2ccc(Br)cc12	AHR act 53.0
COc1ccc(CCNC(=O)CCc2cn(C)c3ccccc23)c(OC)c1OC	none
CC(C)(C)c1cc2nc3c(c(=O)n2[nH]1)CN(Cc1ccccc1)C3=O	none
O=C(CCSc1nnc2scc(-c3ccccc3)n12)NCc1ccc2c(c1)OCO2	none
COc1ccccc1NS(=O)(=O)c1cccc(C(=O)OCC(=O)NC2CC2)c1	none
COc1ccc(-c2csc(NC(=O)CSc3nc(SC)ns3)n2)cc1	AHR act 58.3
Cc1nn(C(=O)CNS(=O)(=O)c2ccccc2)c(C)c1Sc1ccc(Cl)cc1	MC4R barr agon 8.9
Cc1nn(-c2ccccc2)c2sc(C(=O)NNC(=O)COc3ccccc3)cc12	AHR act 57.8
COc1ccc(-c2coc3c(C(=O)NCC4CC4)cccc23)c(C)c1	none (no result: AHR act)
O=C1c2ccccc2C(=O)N1CCc1ccccc1	AHR act 60.3
CCOc1ccc(NC(=O)c2ccc(Cn3nc(C)cc3C)o2)cc1	AHR act 47
Cc1nnc(NC(=O)c2oc3ccccc3c2C)s1	AHR act 62.2
COc1ccccc1-c1ccc(SCC(=O)NCCc2ccccc2)nn1	AHR act 57.6
Cc1ccc(Cc2c(-c3cccc(Cl)c3)nc3c(C)cc(Br)cn23)cc1	none (no result: AHR act, MC4R antagonist, FXN GAA850 act, MC4R barr agon)
COc1ccc(NC(=O)C2c3ccccc3OCC(=O)N2Cc2ccco2)cc1 (centres undefined)	none (no result: AHR act, MC4R antagonist, FXN GAA850 act, MC4R barr agon)
CC(=O)/C(N=Nc1cc(C)ccc1O)=C(\C)O	AHR act 56
COc1ccccc1NC(=O)COc1ccc(C(=O)NC2CCCc3ccccc32)cc1OC (centres undefined)	MC4R barr agon 8.5
C=CCn1c(Cc2ccccc2)nnc1SCc1nc2ccccc2c(=O)[nH]1	none
CCN(c1ccc(C)c(C)c1)S(=O)(=O)c1ccc2c(c1)CCN2C(=O)CCC(=O)O	none
CN1CCN(c2ccc(S(=O)(=O)N3CCCCC3)cc2NC(=O)/C=C/c2ccc(Cl)c([N+](=O)[O-])c2)CC1	none
CCc1ccc(OCC(=O)N/N=C2\CC(=O)c3ccccc32)cc1	AHR act 61.5
Cc1cc(-c2nnc3n2N=C(c2ccccc2)CS3)n[nH]1	none
O=C1/C(=C/c2c[nH]c3ccccc23)CCC/C1=C\c1c[nH]c2ccccc12	AHR act 65
Cc1nc(N2CCN(Cc3ccc4c(c3)OCO4)CC2)c2oc3ccccc3c2n1	none (no result: AHR act)
O=C(NC1CC1)C1=C[C@H](c2c[nH]c3ccccc23)C[C@H](OCCCCO)O1	AHR act 72
CCN(C[C@H]1N[C@@](CC)(C(=O)OC)[C@H]2C(=O)N(Cc3ccccc3)C(=O)[C@@H]12)C(=O)NC(C)C	none
O=C(CSc1nc2c([nH]c3ccccc32)c(=O)n1-c1ccccc1)N1CCOCC1	none
CCN(CC(=O)Nc1ccccc1OC)C(=O)CSCC(=O)Nc1cccc(C)c1	none (no result: AHR act)
C=CCNC(=S)NNC(=O)COc1ccc2cc(Br)ccc2c1	m5-HT2A agonist 16
C=CCNC(=O)N1CCC(c2nc3ccccc3s2)CC1	none
COc1ccc(/C=N/OCC(=O)N=Nc2c(O)[nH]c3ccc(Br)cc23)cc1OC	AHR act 78.1
CCCCN(C(=O)C1CC(=O)N(CCc2ccc(OC)c(OC)c2)C1)c1c(N)n(CC(C)C)c(=O)[nH]c1=O (centres undefined)	none (no result: AHR act)
Cc1sc(NC(=O)CSc2nnc3scc(-c4ccccc4)n23)c(C#N)c1C	MC4R barr agon 16
Cn1nc(-c2ccc(Cl)cc2)c2cc(C(=O)NCC3CCCO3)sc21 (centres undefined)	AHR act 56.9
COc1ccc(/C=C/c2c(-c3ccc(OC)cc3)sc3ccc(N4CCOCC4)cc23)cc1	none
COc1cc(NC(=S)Nc2ccccn2)cc(OC)c1OC	AHR act 77.1
CN(C)S(=O)(=O)n1cc(/C=C(\NC(=O)c2ccccc2F)C(=O)N2CCCCC2)c2ccccc21	none (no result: AHR act)
COc1ccc(OC)c(S(=O)(=O)NCc2cc(-c3ccccc3)no2)c1	AHR act 51
Cn1cc(-c2ccc(C(=O)Nc3cccc(Oc4ccccc4)c3)c3occc23)cn1	MC4R barr agon 9.2 (no result: AHR act)
COc1ccc2c(c1)OC(c1ccccc1)(C(F)(F)F)NC2=O (centres undefined)	none
CSc1ncc(Cl)c(C(=O)Nc2cccc(Cl)c2)n1	AHR act 55
O=C1/C(=C/c2ccncc2)Cc2ccccc21	none
O=C(Nc1ccc2c(c1)OCCO2)C(c1ccncc1)n1c(=O)c(-c2cc3ccccc3[nH]2)nc2ccccc21 (centres undefined)	none (no result: AHR act, MC4R antagonist, FXN GAA850 act, MC4R barr agon)
N/C(=N\OC(=O)c1cccc(Br)c1)c1ccncc1	AHR act 53.1
Cc1cccc(C)c1NC(=O)C(c1ccc(C#N)cc1)n1c(=O)c(-c2ccco2)nc2ccccc21 (centres undefined)	none (no result: AHR act, MC4R antagonist, FXN GAA850 act, MC4R barr agon)
O=S(=O)(c1ccc(F)cc1)c1nc(-c2ccco2)oc1NCCCn1ccnc1	none (no result: AHR act)
COc1ccc(S(=O)(=O)NC(=O)C2(C)CCN2C(=O)Cc2cc(C)cc(C)c2)cc1OC (centres undefined)	none (no result: AHR act)
O=C(O)c1cc(=O)[nH]c2ccccc12	none (no result: AHR act)
COc1ccc(Nc2nc(C)nc3c2oc2ccccc23)cc1	none
Cc1nc(Oc2ccccc2)c2ccccc2n1	none
CCn1cc(C(=O)NC(=S)Nc2ccccc2Br)cn1	none
O=C(NCCCn1ccnc1)Nc1ccc2c(c1)OCO2	AHR act 50
COc1cccc2sc(Nc3nnc(-c4ccccc4Cl)o3)nc12	AHR act 62.6
NC1=NC(c2ccccc2C(F)(F)F)N(c2ccc(F)c(Cl)c2)C(N)=N1 (centres undefined)	none
CC(C)(C)NC(=O)c1ccccc1NC(=O)c1ccc2c(c1)OCO2	AHR act 68
Cc1[nH]n(-c2ccccc2)c(=O)c1N=Nc1ccc(Cl)cc1	AHR act 51
COc1ccc(C(=O)Cn2c(=N)n(C)c3ccccc32)cc1	AHR act 76
Nc1cc2c(cc1Br)-c1ccc(F)cc1C2O (centres undefined)	none (no result: AHR act)
CCCNC(=O)C1(C)CCCN(Cc2ccc(-c3ccccc3)o2)C1 (centres undefined)	none (no result: AHR act)
COc1ccc(NC(=O)c2cc3n(n2)C(C(F)(F)F)CC(c2ccc(OC)cc2)N3)cc1 (centres undefined)	none
O=c1c2[nH]c3ccccc3c2nc2n1CCS2	AHR act 57.0
O=C(CN1CCCCC1)NC(=O)NC1CCCC1	none
COc1ccc(N(CC(=O)Nc2ccc3c(c2)OCO3)S(=O)(=O)c2c(C)nn(C)c2C)cc1	AHR act 59
Cc1ccc(NC(=O)c2cc(Cl)nc3ccccc23)cc1	none
CCCNc1nc(Nc2ccc(C)c(Cl)c2)c2cnn(C)c2n1	AHR act 63.6
COc1cccc(-c2nnc(Nc3nc4c(F)cccc4s3)o2)c1	AHR act 64.4
O=C(COC(=O)CNC(=O)c1ccccc1F)Nc1cccnc1Cl	none
CCCCn1c(N)c(N(C)C(=O)c2cc3c(s2)CCCCC3)c(=O)[nH]c1=O	none
